PLCg1 inh: PLC-gamma1 (human) inhibition, primary screen | P19174 | 370,000 tested, 0.84% active | inhibition, % at 12.2 µM | AID 720700 | purified PLC-gamma1, fluorogenic substrate, fluorescence; in the data active = inhibition above about 9.5%
DDE Tn6 FP inh: disrupts Tn6 cyclic peptide binding to fibrin D-Dimer-E complex. P02675. Fibrin DD(E) TRITC-Tn6 fluorescence polarization displacement. inhibition, % at 8.3 µM. 370,000 tested, 0.21% active. AID 720509;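 active = inhibition above a per-campaign cutoff: mean of compounds within control limits plus 3 SD, cut at about 15% in these data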;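 also: 0% = median of all compound wells on the plate and 100% = blocking peptide control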
Target sequence (P02675 whole entry, looked up): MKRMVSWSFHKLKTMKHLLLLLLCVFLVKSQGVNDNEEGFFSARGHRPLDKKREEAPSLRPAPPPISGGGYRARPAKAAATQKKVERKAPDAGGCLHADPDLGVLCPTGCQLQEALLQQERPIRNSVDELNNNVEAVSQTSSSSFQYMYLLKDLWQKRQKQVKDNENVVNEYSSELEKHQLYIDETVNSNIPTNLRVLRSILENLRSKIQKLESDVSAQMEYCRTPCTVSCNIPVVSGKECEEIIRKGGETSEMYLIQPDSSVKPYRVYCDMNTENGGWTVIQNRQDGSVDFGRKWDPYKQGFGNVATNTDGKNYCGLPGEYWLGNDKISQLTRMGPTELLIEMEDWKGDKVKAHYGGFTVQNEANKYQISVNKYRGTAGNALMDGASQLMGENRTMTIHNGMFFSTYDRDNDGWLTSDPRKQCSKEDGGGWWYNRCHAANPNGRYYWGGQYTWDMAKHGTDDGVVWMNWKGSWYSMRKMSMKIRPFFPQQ
ADAM17 inh: inhibits human ADAM17; 370,000 tested, 0.83% active; AID 720648; recombinant ADAM17, EDANS/DABCYL FRET peptide cleavage; inhibition, % at 6.95 µM; P78536;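 active = inhibition above the mean of compounds lying between control limits plus 3 SD, set per campaign, cut at about 8.5% in these data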;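 also: 0% = DMSO-only wells as the low control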
Tn7 DDE FP: inhibitors of Tn7 peptide binding to human fibrin DD(E); FP displacement of FITC-Tn7 peptide from fibrin DD(E); 0% = median of compound wells per plate; 370,000 tested, 0.13% active; inhibition, % at 8.3 µM; P02675;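 active = inhibition above the mean of compounds falling within the control limits plus 3 SD of them, cut at about 14% in these data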;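 also: 0% = plate median of compound wells and 100% = 10 µM Aha-Tn7 peptide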
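Test system: human clot-derived fibrin DD(E) complex / Quantity: 2 µM final DD(E) protein / Incubation: 10 min plus 3 h, room temperature / Measured by: fluorescence polarization / Benchmarks: high control of 10 µM Aha-Tn7 peptide / Replicates: singlicate testing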
PLC-beta3 inh: blocks human PLC-beta3 enzyme activity. Purified PLC-beta3, fluorogenic substrate, fluorescence. AID 720704. 370,000 tested, 0.18% active. Q01970. inhibition, % at 12.2 µM; in the data active = inhibition above about 11%;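 also: 0% = median of compound wells on plate and 100% = full blocker control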
ADAM10 inh: inhibitors of human ADAM10 | O14672 | recombinant ADAM10, EDANS/DABCYL FRET peptide cleavage, 3 h | inhibition, % at 7 µM | 370,000 tested, 0.62% active | AID 720582;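 active = inhibition above a per-campaign cutoff equal to the mean of compounds falling between control-based bounds plus 3 SD, cut at about 20% in these data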;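 also: 0% = DMSO wells while the 100% control is not disclosed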
Tn6 DDE ctr: counter-screen for inhibitors of Tn6 peptide binding to fibrin DD(E); inhibition, % at 8.3 µM; 680 tested, 2% active; shares compounds with DDE Tn6 FP inh; TRITC-Tn6 fluorescence polarization displacement; 0% = median of compound wells, not DMSO;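 active = inhibition above the mean of test compounds lying between the control limits plus 3 SD of those, cut at about 14% in these data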;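 also: 0% = median of compound wells and 100% = wells with Aha-Tn7 blocking peptide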
Tn6 DDE conf: confirmation of inhibitors of Tn6 binding to human fibrin DD(E) | shares compounds with DDE Tn6 FP inh | FP displacement of TRITC-Tn6 peptide from DD(E); 0% = per-plate median of test wells | inhibition, % at 8.3 µM | 680 tested, 10% active | AID 720631;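 active = inhibition above the mean of compounds lying within the control limits plus 3 SD, cut at about 16% in these data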;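 also: 100% = high control wells holding a competing inhibitor peptide at 10 µM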
Numbers without * were called inactive. Most compounds without a hit are left out; they make up all but 2.3% or so of the library.

Screening COC(=O)[C@]1(C#N)CC(=O)N(c2ccccc2)[C@@H]1c1ccccc1 returned PLCg1 inh -0.7, DDE Tn6 FP inh 3.2, ADAM17 inh 0.5, Tn7 DDE FP -4.7, PLC-beta3 inh -0.5 and ADAM10 inh 2.1.
`O=c1ccc2nc3ccccc3sc-2c1` gave PLCg1 inh -33.4, DDE Tn6 FP inh 19.6*, ADAM17 inh -9.3, Tn7 DDE FP -2.8, PLC-beta3 inh -46.2, ADAM10 inh -29.0, Tn6 DDE ctr -5.8 and Tn6 DDE conf 14.7.
For COc1ccc(C(=O)c2ccsc2N)cc1 the results were PLCg1 inh -43.4, DDE Tn6 FP inh 19.3*, ADAM17 inh -4.3, Tn7 DDE FP 3.5, PLC-beta3 inh -70.0, ADAM10 inh -4.2, Tn6 DDE ctr -6.1 and Tn6 DDE conf -8.4.
Screening CNC(=S)N/N=C/c1ccc(-c2ccc(Cl)c([N+](=O)[O-])c2)o1 returned PLCg1 inh 3.2, DDE Tn6 FP inh 3.3, ADAM17 inh -1.3, Tn7 DDE FP -1.3, PLC-beta3 inh -2.5 and ADAM10 inh -2.7.
`Cc1cccc(OCC(=O)Nc2ccc3c(c2)OCO3)c1C` gave PLCg1 inh 1.3, DDE Tn6 FP inh 6.3, ADAM17 inh -2.2, Tn7 DDE FP -5.2, PLC-beta3 inh -1.3 and ADAM10 inh -2.0.
`CN(CC(=O)N1CCc2ccccc21)S(=O)(=O)c1cccs1` gave PLCg1 inh 5.6, DDE Tn6 FP inh 16.1*, ADAM17 inh -0.3, Tn7 DDE FP -4.6, PLC-beta3 inh 4.0, ADAM10 inh 4.7, Tn6 DDE ctr 1.5 and Tn6 DDE conf -4.1.
Screening CC1COCC(C)N1S(=O)(=O)c1ccc2c(c1)CCN2C(=O)C1CCC1 (centres undefined) returned PLCg1 inh -1.1, DDE Tn6 FP inh -2.5, ADAM17 inh -1.8, Tn7 DDE FP 3.1, PLC-beta3 inh 2.4 and ADAM10 inh -5.5.
For NC(=O)C1(N2CCCCC2)CCN(C(=O)CSc2nc3ccccc3s2)CC1 the results were PLCg1 inh -1.3, DDE Tn6 FP inh 16.7*, ADAM17 inh -2.3, Tn7 DDE FP 3.0, PLC-beta3 inh 1.5, ADAM10 inh 0.6, Tn6 DDE ctr 2.7 and Tn6 DDE conf 1.6.
CC1(C(=O)NS(=O)(=O)c2cccs2)CCN1C(=O)CCc1ccc(Cl)cc1Cl (centres undefined) was read as PLCg1 inh -3.7, DDE Tn6 FP inh 16.9*, ADAM17 inh 0.0, Tn7 DDE FP 3.0, PLC-beta3 inh -0.2, ADAM10 inh -3.6, Tn6 DDE ctr 4.5 and Tn6 DDE conf 3.7.
For CCCCCC(=O)NC1CCCCN(Cc2ccc(Cl)cc2)C1=O (centres undefined) the results were PLCg1 inh 2.8, DDE Tn6 FP inh -3.9, ADAM17 inh -5.5, Tn7 DDE FP 3.8, PLC-beta3 inh 0.2 and ADAM10 inh -6.4.
Screening Cc1ccc2nc(-c3ccc(NC(=O)CSc4nnc(-c5cccc(Cl)c5)n4Cc4ccco4)cc3)sc2c1 returned PLCg1 inh -48.6, DDE Tn6 FP inh -12.4, ADAM17 inh -49.0, Tn7 DDE FP 0.0, PLC-beta3 inh -83.2 and ADAM10 inh -167.1.
`CN(C)S(=O)(=O)c1cccc(C(=O)N/N=C\c2ccccc2)c1` gave PLCg1 inh -0.1, DDE Tn6 FP inh 6.5, ADAM17 inh -2.3, Tn7 DDE FP -0.5, PLC-beta3 inh -1.6 and ADAM10 inh -3.4.
Screening COc1ccc(NC(=O)CSCC(=O)Nc2sccc2C#N)cc1 returned PLCg1 inh -8.4, DDE Tn6 FP inh 16.3*, ADAM17 inh -4.8, Tn7 DDE FP 6.3, PLC-beta3 inh -13.9, ADAM10 inh -11.2, Tn6 DDE ctr 1.0 and Tn6 DDE conf 5.6.
CC(=O)NC(CC(=O)Nc1ccc2c(c1)OCCO2)c1ccccc1 (centres undefined) was read as PLCg1 inh -0.8, DDE Tn6 FP inh 3.1, ADAM17 inh -2.3, Tn7 DDE FP 2.2, PLC-beta3 inh -7.5 and ADAM10 inh 5.8.
For O=C(NC(=S)Nc1ccccc1)c1cc(-c2ccccc2)nc2ccccc12 the results were PLCg1 inh 0.6, DDE Tn6 FP inh 20.7*, ADAM17 inh 2.2, Tn7 DDE FP 4.9, PLC-beta3 inh -1.4, ADAM10 inh 13.6, Tn6 DDE ctr 6.9 and Tn6 DDE conf -2.5.
Screening CCOC(=O)C1=C(C)NC(=O)NC1c1cc(Br)c(O)c(OC)c1 (centres undefined) returned PLCg1 inh -22.3, DDE Tn6 FP inh -1.0, ADAM17 inh -5.0, Tn7 DDE FP -0.1, PLC-beta3 inh -26.8 and ADAM10 inh -2.1.
`Cc1ccccc1CS(=O)(=O)Cc1ccc(C(=O)Nc2c(C)cccc2C)o1` gave PLCg1 inh -1.3, DDE Tn6 FP inh 0.7, ADAM17 inh -0.7, Tn7 DDE FP -3.8, PLC-beta3 inh -0.1 and ADAM10 inh -2.7.
`Cc1cc2cc(CNC(=O)c3ccc(Br)o3)ccc2n1C` gave PLCg1 inh -24.4, DDE Tn6 FP inh 14.6, ADAM17 inh -4.7, Tn7 DDE FP -1.5, PLC-beta3 inh -25.8 and ADAM10 inh -7.3.
For CNC(=O)c1[nH]cnc1C(=O)N[C@@H](Cc1ccccc1)C(=O)OC(C)(C)C the results were PLCg1 inh 1.7, DDE Tn6 FP inh 5.5, ADAM17 inh 1.6, Tn7 DDE FP 0.9, PLC-beta3 inh 2.1 and ADAM10 inh 6.1.
Screening CCn1cc(C(=O)N2CCN(Cc3ccc(C)cc3)CC2)c(=O)c2ccc(C)nc21 returned PLCg1 inh -6.0, DDE Tn6 FP inh -5.3, ADAM17 inh 1.5, Tn7 DDE FP 0.3, PLC-beta3 inh -8.0 and ADAM10 inh -12.4.
For C[n+]1cc2c3c(ccc2c2ccc4cc5c(cc4c21)OCO5)OCO3 the results were PLCg1 inh -37.3, DDE Tn6 FP inh 27.4*, ADAM17 inh -46.9, Tn7 DDE FP 9.8, PLC-beta3 inh -48.8, ADAM10 inh -145.1, Tn6 DDE ctr 2.7 and Tn6 DDE conf 19.9*.
`CC1CCC(NC(=O)C2CCC(CNc3c(N4CCCCC4)c(=O)c3=O)CC2)CC1` (centres undefined) gave PLCg1 inh 1.1, DDE Tn6 FP inh 16.6*, ADAM17 inh 2.5, Tn7 DDE FP 1.9, PLC-beta3 inh -5.4, ADAM10 inh 3.3, Tn6 DDE ctr 3.6 and Tn6 DDE conf -7.5.
Screening COc1ccccc1N1CCN(/N=C/c2ccc(C(=O)O)cc2)CC1 returned PLCg1 inh 0.0, DDE Tn6 FP inh 16.6*, ADAM17 inh -1.3, Tn7 DDE FP -6.0, PLC-beta3 inh -3.1, ADAM10 inh -4.3, Tn6 DDE ctr -3.0 and Tn6 DDE conf -7.7.

From PubChem
